From ChEMBL document CHEMBL4330069, “Boosting the efficacy of anti-MRSA β-lactam antibiotics via an easily accessible, non-cytotoxic and orally bioavailable FtsZ inhibitor” (Eur J Med Chem, 2019)
≈ marks a conversion by molar mass, not a printed value.

What was measured:
Staphylococcus aureus [1] = assay: Synergistic antibacterial activity against multidrug-resistant Staphylococcus aureus isolate 417 in presence of amoxicillin by broth microdilution assay; assay type: functional
Staphylococcus aureus [2] = assay: Synergistic antibacterial activity against multidrug-resistant Staphylococcus aureus isolate 1344 in presence of meropenem by broth microdilution assay; assay type: functional
Outline: (§1)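 Clinical MRSA isolate panel; compound and β-lactam tested alone and in combination by CLSI broth microdilution, compounds dissolved in DMSO, growth inhibition scored by eye, run in duplicate. FIC index = FIC(compound) + FIC(drug), each the MIC in combination divided by the MIC alone; an index ≤ 0.5 was called synergy.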

Staphylococcus aureus [3] = assay: Synergistic antibacterial activity against multidrug-resistant Staphylococcus aureus isolate 3589 in presence of meropenem by broth microdilution assay; assay type: functional
Staphylococcus aureus [4] = assay: Synergistic antibacterial activity against multidrug-resistant Staphylococcus aureus isolate 254 assessed as fractional Inhibitory concentration index in presence of cloxacillin by broth microdilution assay; assay type: functional
Staphylococcus aureus [5] = assay: Synergistic antibacterial activity against multidrug-resistant Staphylococcus aureus isolate 2516 in presence of cefuroxime by broth microdilution assay; assay type: functional
Outline: (§2)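 CLSI broth microdilution on clinical MRSA isolates. MICs were measured for the β-lactam alone, the test agent alone and the two combined. Compounds were dissolved in DMSO, and growth inhibition was scored by eye. FIC index is the sum, over both agents, of MIC in combination divided by MIC alone. An FIC index ≤0.5 was taken as synergy.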

Staphylococcus aureus [6] = assay: Synergistic antibacterial activity against multidrug-resistant Staphylococcus aureus isolate 1749 in presence of methicillin by broth microdilution assay; assay type: functional; outline: as §1
Staphylococcus aureus [7] = assay: Synergistic antibacterial activity against multidrug-resistant Staphylococcus aureus isolate 85 in presence of methicillin by broth microdilution assay; assay type: functional
Staphylococcus aureus [8] = assay: Antibacterial activity against multidrug-resistant Staphylococcus aureus isolate 2516 by broth microdilution assay; assay type: functional
Outline: (§3)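 Broth microdilution MIC per CLSI guidelines against clinical MRSA isolates, for β-lactams and test compound alone and in combination. Compounds were dissolved in DMSO. Growth was read by eye, in duplicate. FIC index = FIC(compound) + FIC(drug); synergy defined as FIC index ≤0.5.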

Staphylococcus aureus [9] = assay: Synergistic antibacterial activity against multidrug-resistant Staphylococcus aureus isolate 2516 assessed as fractional Inhibitory concentration index in presence of methicillin by broth microdilution assay; assay type: functional
Outline: (§4)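 CLSI broth microdilution run on clinical MRSA isolates with each β-lactam alone, the test agent alone, and the two combined; agents dissolved in DMSO. Growth inhibition was read by eye. FIC index = FIC(compound) + FIC(β-lactam), where each FIC is the MIC in combination divided by the MIC alone. An index ≤0.5 was taken as synergy.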

Staphylococcus aureus [10] = assay: Antibacterial activity against multidrug-resistant Staphylococcus aureus isolate 254 by broth microdilution assay; assay type: functional; outline: as §3
Staphylococcus aureus [11] = assay: Synergistic antibacterial activity against multidrug-resistant Staphylococcus aureus isolate 3332 in presence of amoxicillin by broth microdilution assay; assay type: functional; outline: as §2
Staphylococcus aureus [12] = assay: Antibacterial activity against multidrug-resistant Staphylococcus aureus isolate 2224 by broth microdilution assay; assay type: functional; outline: as §3
Staphylococcus aureus [13] = assay: Synergistic antibacterial activity against multidrug-resistant Staphylococcus aureus isolate 3589 in presence of cefuroxime by broth microdilution assay; assay type: functional
Staphylococcus aureus [14] = assay: Synergistic antibacterial activity against multidrug-resistant Staphylococcus aureus isolate 1717 assessed as fractional Inhibitory concentration index in presence of cloxacillin by broth microdilution assay; assay type: functional; outline: as §4
Staphylococcus aureus [15] = assay: Synergistic antibacterial activity against multidrug-resistant Staphylococcus aureus isolate 774 assessed as fractional Inhibitory concentration index in presence of meropenem by broth microdilution assay; assay type: functional
Staphylococcus aureus [16] = assay: Synergistic antibacterial activity against multidrug-resistant Staphylococcus aureus isolate 200 in presence of cloxacillin by broth microdilution assay; assay type: functional; outline: as §1
Staphylococcus aureus [17] = assay: Synergistic antibacterial activity against multidrug-resistant Staphylococcus aureus isolate 3332 in presence of methicillin by broth microdilution assay; assay type: functional; outline: as §2
Staphylococcus aureus [18] = assay: Synergistic antibacterial activity against multidrug-resistant Staphylococcus aureus isolate 2224 in presence of amoxicillin by broth microdilution assay; assay type: functional; outline: as §1
Staphylococcus aureus [19] = assay: Synergistic antibacterial activity against multidrug-resistant Staphylococcus aureus isolate 757 in presence of meropenem by broth microdilution assay; assay type: functional
Staphylococcus aureus [20] = assay: Synergistic antibacterial activity against multidrug-resistant Staphylococcus aureus isolate 2919 in presence of cloxacillin by broth microdilution assay; assay type: functional; outline: as §2
Staphylococcus aureus [21] = assay: Synergistic antibacterial activity against multidrug-resistant Staphylococcus aureus isolate 2895 in presence of meropenem by broth microdilution assay; assay type: functional; outline: as §2
Staphylococcus aureus [22] = assay: Synergistic antibacterial activity against multidrug-resistant Staphylococcus aureus isolate 256 in presence of cefuroxime by broth microdilution assay; assay type: functional; outline: as §2
Staphylococcus aureus [23] = assay: Synergistic antibacterial activity against multidrug-resistant Staphylococcus aureus isolate 417 assessed as fractional Inhibitory concentration index in presence of cloxacillin by broth microdilution assay; assay type: functional
Staphylococcus aureus [24] = assay: Synergistic antibacterial activity against multidrug-resistant Staphylococcus aureus isolate 2728 in presence of cefuroxime by broth microdilution assay; assay type: functional; outline: as §2
Staphylococcus aureus [25] = assay: Synergistic antibacterial activity against multidrug-resistant Staphylococcus aureus isolate 417 in presence of meropenem by broth microdilution assay; assay type: functional
Staphylococcus aureus [26] = assay: Antibacterial activity against Staphylococcus aureus ATCC 29213 harboring FtsZ 32 mutation after 20 hrs; assay type: functional; settings: ATCC 29213, 20 h
Outline: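 Broth microdilution MIC per CLSI guidelines, compounds dissolved in DMSO. Resistant mutants were selected by serial passage of ATCC 29213 in LB at 37 °C with shaking at 250 rpm. Each 20 h culture started at half the MIC, and the concentration was doubled at each transfer. Growth inhibition was read by eye, in duplicate.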

Staphylococcus aureus [27] = assay: Synergistic antibacterial activity against multidrug-resistant Staphylococcus aureus isolate 1749 in presence of meropenem by broth microdilution assay; assay type: functional; outline: as §1
Staphylococcus aureus [28] = assay: Synergistic antibacterial activity against multidrug-resistant Staphylococcus aureus isolate 85 in presence of cloxacillin by broth microdilution assay; assay type: functional
Staphylococcus aureus [29] = assay: Synergistic antibacterial activity against multidrug-resistant Staphylococcus aureus isolate 231 assessed as fractional Inhibitory concentration index in presence of cloxacillin by broth microdilution assay; assay type: functional; outline: as §4
Staphylococcus aureus [30] = assay: Synergistic antibacterial activity against multidrug-resistant Staphylococcus aureus isolate 3332 in presence of cefuroxime by broth microdilution assay; assay type: functional; outline: as §2
Staphylococcus aureus [31] = assay: Synergistic antibacterial activity against multidrug-resistant Staphylococcus aureus isolate 3580 assessed as fractional Inhibitory concentration index in presence of cefuroxime by broth microdilution assay; assay type: functional
Staphylococcus aureus [32] = assay: Antibacterial activity against multidrug-resistant Staphylococcus aureus ATCC 43300 infected in BALB/C mouse assessed as mouse survival at 50 mg/kg, ip bid co-administered with 25 mg/kg, ip bid cefuroxime measured on day 4 post infection (reference value: 50%)
[33] = Selective index, ratio of IC50 for mouse L929 cells to MIC for Staphylococcus aureus ATCC 29213
Outline: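 Selectivity index calculated as L929 IC50 (μM) divided by S. aureus MIC (μM).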

Staphylococcus aureus [34] = assay: Synergistic antibacterial activity against multidrug-resistant Staphylococcus aureus isolate 2973 in presence of methicillin by broth microdilution assay; assay type: functional; outline: as §2
Staphylococcus aureus [35] = assay: Synergistic antibacterial activity against multidrug-resistant Staphylococcus aureus isolate 3267 in presence of cefuroxime by broth microdilution assay; assay type: functional; outline: as §2
Staphylococcus aureus [36] = assay: Synergistic antibacterial activity against multidrug-resistant Staphylococcus aureus isolate 3589 in presence of amoxicillin by broth microdilution assay; assay type: functional

For `CCCCCCCCCNc1ccc(F)c(C(N)=O)c1F`, the MIC (Staphylococcus aureus [1]) was 8 µg/mL, the MIC (Staphylococcus aureus [2]) was 16 µg/mL and the MIC (Staphylococcus aureus [3]) was 4 µg/mL. For the same molecule, the “fractional inhibitory concentration index (FICI)” value (Staphylococcus aureus [4]) was 0.2, the MIC (Staphylococcus aureus [5]) was 2 µg/mL and the MIC (Staphylococcus aureus [6]) was 2 µg/mL. The MIC (Staphylococcus aureus [7]) was 4 µg/mL, the MIC (Staphylococcus aureus [8]) was 32 µg/mL (≈ 107 µM) and the “fractional inhibitory concentration index (FICI)” value (Staphylococcus aureus [9]) was 0.2. For the same molecule, the MIC (Staphylococcus aureus [10]) was 16 µg/mL (≈ 53.6 µM), the MIC (Staphylococcus aureus [11]) was 8 µg/mL and the MIC (Staphylococcus aureus [12]) was 1020 µg/mL (≈ 3430 µM). For the same molecule, the MIC (Staphylococcus aureus [13]) was 2 µg/mL, the “fractional inhibitory concentration index (FICI)” value (Staphylococcus aureus [14]) was 2.5 and the “fractional inhibitory concentration index (FICI)” value (Staphylococcus aureus [15]) was 0.1. For the same molecule, the MIC (Staphylococcus aureus [16]) was 1 µg/mL, the MIC (Staphylococcus aureus [17]) was 4 µg/mL and the MIC (Staphylococcus aureus [18]) was 64 µg/mL. The MIC (Staphylococcus aureus [19]) was 16 µg/mL, the MIC (Staphylococcus aureus [20]) was 1 µg/mL and the MIC (Staphylococcus aureus [21]) was 2 µg/mL. For the same molecule, the MIC (Staphylococcus aureus [22]) was 2 µg/mL, the “fractional inhibitory concentration index (FICI)” value (Staphylococcus aureus [23]) was 0.1 and the MIC (Staphylococcus aureus [24]) was 2 µg/mL. It also gave an MIC (Staphylococcus aureus [25]) of 4 µg/mL, an MIC (Staphylococcus aureus [26]) of 32 µg/mL (≈ 107 µM) and an MIC (Staphylococcus aureus [27]) of 4 µg/mL. The MIC (Staphylococcus aureus [28]) was 0.5 µg/mL, the “fractional inhibitory concentration index (FICI)” value (Staphylococcus aureus [29]) was 0.3 and the MIC (Staphylococcus aureus [30]) was 2 µg/mL. The “fractional inhibitory concentration index (FICI)” value (Staphylococcus aureus [31]) was 0.1, the Activity (Staphylococcus aureus [32]) was 100% and the “Selectivity Index” value [33] was greater than 32. For the same molecule, the MIC (Staphylococcus aureus [34]) was 4 µg/mL, the MIC (Staphylococcus aureus [35]) was 2 µg/mL and the MIC (Staphylococcus aureus [36]) was 8 µg/mL.
